# HKDC1 inh = HKDC1 (human) hexokinase inhibition; Q2TB90; recombinant HKDC1, G6PDH/diaphorase resazurin coupled fluorescence; inhibition, % at 20 µM; 0.16% of 340,000 active; AID 493160;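 active means inhibition above about 35% when tested at 20 µM, limit read from the data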
#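 Incubation: 90 min at room temperature in dark / Material: recombinant HKDC1 (HK5) hexokinase enzyme, produced in-house / Quantity: enzyme 5 µg/mL final / Compound: one dose of 20 µM, 1% DMSO / Reagent: glucose and ATP substrates / Buffer or medium: Tris pH 8.0 buffer with MgCl2, Tween-20, BSA, BME / Technique: resorufin fluorescence at 613 nm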
# G6PDH counter = counter-screen for G6PDH assay hits: L. mesenteroides G6PDH inhibition. Purified L. mesenteroides G6PDH, diaphorase/resazurin coupled fluorescence, 45 min. inhibition, % at 5 µM. 0.12% of 200,000 active. AID 1020; in the data active means inhibition above about 50%
# PfG6PD inh = PfG6PD (Plasmodium falciparum) enzyme inhibition; PfGluPho enzyme, NADPH resazurin-diaphorase fluorescence; inhibition, % at 20 µM; 0.78% of 350,000 active;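 active means inhibition reaching at least a set limit at 20 µM in the primary screen, cut at about 59% in these data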
# Diaphorase inh = inhibits diaphorase or chemically oxidizes, flagging diaphorase assay artifacts; diaphorase resazurin-to-resorufin fluorescence, NADH, 16 min; bacterial (C. kluyveri) enzyme, not human; inhibition, % at 20 µM; 0.69% of 190,000 active; AID 1217;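 active means primary screen inhibition at 20 µM above a set limit, cut at about 50% in these data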
#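 Test system: diaphorase enzyme from Clostridium kluyveri; amount: diaphorase at 0.14 U/mL in enzyme working solution; detection: fluorescence of resorufin formed from resazurin, Ex 544/Em 590 nm; times: reaction incubation of 16 min at room temperature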
# HKDC1 act conf = HKDC1 (human) activation, single-dose confirmed; shares compounds with HKDC1 inh; recombinant HKDC1, G6PDH/diaphorase resazurin fluorescence; hits give low values; inhibition, % at 20 µM; 14% of 740 active;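 active means inhibition at or below a set negative limit, negative inhibition meaning the enzyme was activated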
# PfGluPho conf = confirmation of Plasmodium falciparum G6PD inhibitors | shares compounds with PfG6PD inh | recombinant PfGluPho, NADPH-diaphorase-resazurin fluorescence | inhibition, % at 20 µM | 34% of 2,400 active | AID 504753;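 active means inhibition of at least 50% at 20 µM in any single replicate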
# Diaphorase 10uM = diaphorase inhibition or oxidation at 10 uM NADPH. inhibition, % at 20 µM. AID 504862. diaphorase-coupled resazurin reduction, fluorescence, NADPH 10 uM. shares compounds with PfG6PD inh. 39% of 820 active;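 active means average inhibition reaching 50% or more with the compound at 20 µM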;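 further: resorufin red fluorescence formed as diaphorase reduces resazurin using NADPH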
# Diaph ctr 30uM = counter-screen for P. falciparum G6PD inhibitors: diaphorase inhibitors, oxidizers. shares compounds with PfG6PD inh. Diaphorase/resazurin coupled assay, resorufin fluorescence, 30 uM NADPH. inhibition, % at 20 µM. 29% of 820 active. AID 504863;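 active means inhibition averaging 50% or more, tested at 20 µM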
# Numbers stand for hits; i = inactive; nt = not tested or not shown. In the library only some 1.3% were active in any assay of this set; here they are far more common.
SMILES,HKDC1 inh,G6PDH counter,PfG6PD inh,Diaphorase inh,HKDC1 act conf,others
Cc1cc(N2CCCC2)ccc1C=C(C#N)C#N,i,i,i,i,nt,
CN1CC[C@@]2(C)c3cc(O)ccc3N(C)[C@@H]12,i,nt,83,nt,i,PfGluPho conf=104;Diaphorase 10uM=74;Diaph ctr 30uM=i
CC(C)CNC(=O)/C=C/C=C/CCCCCC/C=C/c1ccc2c(c1)OCO2,i,nt,i,nt,nt,
Cc1ccc(-n2c(=S)[nH]c3ccc(C)cc3c2=O)cc1,nt,nt,i,nt,nt,
COC(=O)C1=C(C(=O)OC)SC2(S1)C(C(=O)OC)=C(C(=O)OC)Sc1c2ssc1=O,i,nt,86,nt,-89,PfGluPho conf=60;Diaphorase 10uM=i;Diaph ctr 30uM=i
C#C[C@]1(O)CC[C@H]2[C@@H]3CCC4=Cc5nc6nc7ccccc7n6cc5C[C@]4(C)[C@H]3CC[C@@]21C,i,nt,i,nt,nt,
Cc1cc(/C=C2\C(=O)NC(=O)N(c3ccc(Cl)cc3)C2=O)c(C)n1-c1sc2c(c1C#N)CCCC2,69,i,i,i,i,
O=c1c2ccccc2[se]n1-c1ccccc1,i,i,127,70,i,PfGluPho conf=113;Diaphorase 10uM=i;Diaph ctr 30uM=i
O=C1CC=C2C3CC4N(CCC45c4ccccc4N1C25)CC3=CCO (stereo not given),i,nt,i,nt,nt,
Cc1ncoc1C(=O)NCC1=C(c2ccc3ccccc3c2)C[C@@H]2CC[C@H]1N2Cc1ccco1,nt,nt,i,nt,nt,
CC1([N+](=O)[O-])COP(=O)(NC2CC2)OC1 (stereo not given),i,nt,i,nt,nt,
CCOC(=O)c1c(-n2c(C)cc(/C=C3\C(=O)NC(=O)N(C)C3=O)c2C)sc2c1CCCC2,51,i,i,i,i,
CCOc1cc2c(cc1OCC)-n1cccc1C(c1ccc(C(C)C)cc1)NC2 (stereo not given),i,nt,i,nt,nt,
O=C1CC=C2C3CC4N(CCC45c4cc(O)c(O)cc4N1C25)CC3=CCBr (stereo not given),45,nt,126,nt,i,
Cn1c(=O)c2c(nc(N/N=C/c3c(O)n(C4CCCCC4)c(=S)[nH]c3=O)n2C)n(C)c1=O,i,nt,i,nt,-49,
NC(=O)c1ccc(N=Cc2c(O)n(Cc3ccco3)c(=O)[nH]c2=O)cc1,36,nt,i,nt,i,
O=C(O)CC1OCC=C2CN3CCC45C6=CC(=O)C(=O)C([N+](=O)[O-])=C6NC4C1C2CC35 (stereo not given),43,nt,107,nt,i,PfGluPho conf=105;Diaphorase 10uM=91;Diaph ctr 30uM=97
COC(=O)C1CN(C#N)N(c2ccc(Cl)cc2)C12c1ccccc1-c1ccccc12 (stereo not given),87,i,i,i,i,
N#CC(C#N)=Cc1ccc(C=C(C#N)C#N)cc1,38,nt,i,nt,i,
Cc1ccc2c(C)c3ccc4ccccc4c3c[n+]2c1,i,nt,i,nt,-65,
O=C1NC(=S)N(c2ccc(F)cc2)C(=O)/C1=C\c1ccoc1,51,i,i,i,i,
CC1(C)C(C(=O)N2CCN(c3ccc(Cl)cc3)CC2)C1(C)C,i,nt,i,nt,nt,
COC(=O)C1=C(c2cccc(OCc3ccccc3)c2)C[C@@H]2CC[C@H]1N2C(=O)NCCOc1ccccc1,i,nt,i,nt,nt,
CC(=O)OC1=CC[C@H]2[C@@H]3CC[C@H]4C[C@H](OC(C)=O)[C@@H](OC(C)=O)C[C@]4(C)[C@H]3CC[C@]12C,i,nt,i,nt,nt,
O=C(O)CC1OCC=C2CN3CCC45c6ccccc6NC4C1C2CC35 (stereo not given),i,nt,i,nt,nt,
Cc1ccc(N2C(=O)NC(=O)/C(=C\c3cc(C)n(-c4ccc(C(=O)O)cc4)c3C)C2=O)cc1,i,nt,i,nt,nt,
COc1ccc(OC)c(N2C(=O)/C(=C/c3ccco3)C(=O)NC2=S)c1,82,nt,i,nt,i,
COc1ccc(OC(=O)N(C)C[C@@H]2OCc3cnnn3CCCC(=O)N([C@H](C)CO)C[C@@H]2C)cc1,nt,nt,i,nt,nt,
CC[C@H](C)/C=C(C)/C=C/C1=CC2=C(Cl)C(=O)[C@@](C)(OC(C)=O)C(=O)C2=CO1,63,nt,i,nt,i,

# Screening results: PubChem, Sanford-Burnham Center for Chemical Genomics
